Legend:
[1] = biological target: Human dihydroorotate dehydrogenase (DHODH) (Homo sapiens, UniProt Q02127); assay: In vitro DHODH enzyme inhibition assay; assay type: biochemical; settings: for inhibition at 10 µM: read-out: Inhibition (%) at 10 μmol/L; for potency loss relative to naphthyl compound 24: vs. 24
[2] = In vivo single dose PK study in rats; settings: male, Sprague-Dawley, rat, plasma
How it was run: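 Male Sprague–Dawley rats (n = 3 per route) received the test compound at 1 mg/kg i.v. or 10 mg/kg p.o. Heparinized blood was sampled at 5, 15 and 30 min and at 1, 2, 4, 8 and 24 h. Levels were quantified by LC/MS/MS, with noncompartmental PK analysis. For i.v., Cmax was taken as C0.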

[3] = system: collagen-induced arthritis (CIA) in Wistar rats; assay: Collagen-induced arthritis; assay type: in vivo; settings: for arthritis score (stabilized, lastly): scale 0-4, model group around 2.3; for volumes of paws in CIA rats compared to model rats: orally once a day for 28 days, methotrexate 0.3 mg/kg
How it was run: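 Adult male Wistar rats (130–150 g) were immunized with emulsified bovine type II collagen on Days 1 and 7. Dosing was oral, once daily for 28 days, with 0.5% CMC-Na vehicle. Arthritis was scored 0–4 daily, blinded. Body weight was taken every 3 days, plus hind-paw volume and terminal joint histopathology. Data are mean ± SEM.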

[4] = system: ICR mice; assay: Acute toxicity study in mice; assay type: in vivo

Sequence of Human dihydroorotate dehydrogenase (DHODH) (Q02127 whole entry): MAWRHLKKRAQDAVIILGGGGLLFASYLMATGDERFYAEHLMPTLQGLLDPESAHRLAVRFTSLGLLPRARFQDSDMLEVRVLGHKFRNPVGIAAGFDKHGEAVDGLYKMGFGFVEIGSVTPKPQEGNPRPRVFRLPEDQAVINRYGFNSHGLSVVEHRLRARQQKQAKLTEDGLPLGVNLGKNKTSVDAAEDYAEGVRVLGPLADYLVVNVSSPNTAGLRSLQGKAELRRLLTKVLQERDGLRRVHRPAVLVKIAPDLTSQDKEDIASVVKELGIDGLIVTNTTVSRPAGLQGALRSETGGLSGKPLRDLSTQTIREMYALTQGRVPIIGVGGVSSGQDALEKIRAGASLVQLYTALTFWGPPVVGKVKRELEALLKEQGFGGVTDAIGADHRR

Structure (SMILES) | inhibition at 10 µM [1] [%] | IC50 [1] [nM] | further results
C/C(=C\c1ccc(C(F)(F)F)cc1)C(=O)Nc1ccccc1C(=O)O [Compound 12] | 82.3 | 1040 ± 40 | 
C/C(=C\c1ccc(C(F)(F)F)nc1)C(=O)Nc1ccccc1C(=O)O [Compound 13] | 69.3 | 6110 ± 102 | 
C/C(=C\c1ccc(C(C)(C)C)cc1)C(=O)Nc1ccccc1C(=O)O [Compound 15] | 86.6 | 836 ± 21 | 
C/C(=C\c1ccc(C)c(C)c1)C(=O)Nc1ccccc1C(=O)O [Compound 16] | 92.9 | 394 ± 4 | 
C/C(=C\c1ccc(C)c(Cl)c1)C(=O)Nc1ccccc1C(=O)O [Compound 17] | 91 | 384 ± 16 | 
C/C(=C\c1ccc(Cl)c(C(F)(F)F)c1)C(=O)Nc1ccccc1C(=O)O [Compound 18] | 84.6 | 894 ± 63 | 
C/C(=C\c1ccc(Cl)c(Cl)c1)C(=O)Nc1ccccc1C(=O)O [Compound 19] | 91.7 | 529 ± 24 | 
COc1ccc(/C=C(\C)C(=O)Nc2ccccc2C(=O)O)cc1OC [Compound 20] | 91.5 | 612 ± 11 | 
C/C(=C\c1cc(Cl)cc(Cl)c1)C(=O)Nc1ccccc1C(=O)O [Compound 21] | 89.4 | 724 ± 28 | 
C/C(=C\c1ccc2c(c1)CCC2)C(=O)Nc1ccccc1C(=O)O [Compound 22] | 86.9 | 252 ± 17 | 
C/C(=C\c1ccc2c(c1)CCCC2)C(=O)Nc1ccccc1C(=O)O [Compound 23] | 85.2 | 115 ± 1 | 
COc1ccc2cc(/C=C(\C)C(=O)Nc3ccccc3C(=O)O)ccc2c1 [Compound 25] | 88.2 | 129 ± 8 | 
C/C(=C\c1ccc2cc(Br)ccc2c1)C(=O)Nc1ccccc1C(=O)O [Compound 26] | 85.4 | 448 ± 8 | 
C/C(=C\c1ccc2c(Cl)cccc2c1)C(=O)Nc1ccccc1C(=O)O [Compound 27] | 96.8 | 256 ± 9 | 
C/C(=C\c1ccc2ccccc2c1)C(=O)Nc1ccc(F)cc1C(=O)O [Compound 42] | 90 |  | improvement in potency for inhibition of DHODH vs. 24 ([1]; 42 vs. 24): 1 fold
C/C(=C\c1ccc2ccccc2c1)C(=O)Nc1cc(F)ccc1C(=O)O [Compound 43] | 34.9 | > 10000 | 
C/C(=C\c1ccc2ccccc2c1)C(=O)Nc1ccc(Cl)cc1C(=O)O [Compound 44] | 83 | 623 ± 1 | 
C/C(=C\c1ccc2ccccc2c1)C(=O)Nc1ccc(Br)cc1C(=O)O [Compound 45] | 80.8 | 1820 ± 20 | 
C/C(=C\c1ccc2ccccc2c1)C(=O)Nc1ccc(C)cc1C(=O)O [Compound 46] | 82.9 | 688 ± 6 | 
COc1ccc(NC(=O)/C(C)=C/c2ccc3ccccc3c2)c(C(=O)O)c1 [Compound 47] | 48.2 | > 10000 | 
C/C(=C\c1ccc2ccccc2c1)C(=O)Nc1ccc(C(F)(F)F)cc1C(=O)O [Compound 48] | 87.4 | 874 ± 5 | 
C/C(=C\c1ccc2ccccc2c1)C(=O)Nc1sccc1C(=O)O [Compound 49] | 79.3 | 2130 ± 110 | 
C/C(=C\c1ccc2ccccc2c1)C(=O)Nc1ccncc1C(=O)O [Compound 50, (E)-4-(2-Methyl-3-(naphthalen-2-yl)acrylamido)nicotinic acid] | 74.1 | 1691 ± 14 | 
C/C(=C\c1ccc2ccccc2c1F)C(=O)Nc1ccc(F)cc1C(=O)O [Compound 53] | 98 |  | 
C/C(=C\c1ccc2ccccc2c1Cl)C(=O)Nc1ccc(F)cc1C(=O)O [Compound 54] | 98.7 |  | AUC ([2]; iv, 1 mg/kg): 381 µg·h/mL; Cmax ([2]; iv, 1 mg/kg): 31.5 µg/mL; Vd ([2]; iv, 1 mg/kg): 0.069 L/kg; clearance ([2]; iv, 1 mg/kg): 2.6 mL/h/kg; half-life ([2]; iv, 1 mg/kg): 18.1 h; bioavailability ([2]; oral, 10 mg/kg): 67.1%; AUC ([2]; po, 10 mg/kg): 2560 µg·h/mL; Cmax ([2]; po, 10 mg/kg): 77.8 µg/mL; Tmax ([2]; po, 10 mg/kg): 4.67 h; half-life ([2]; po, 10 mg/kg): 21.5 h; arthritis score (stabilized, lastly) ([3]; 10 mg/kg orally once a day for 28 days): around 1; arthritis score (stabilized, lastly) ([3]; 30 mg/kg orally once a day for 28 days): ~0.6; histopathological symptoms of arthritis in ankle joints (H&E) ([3]; 54 at 10 and 30 mg/kg, after four weeks of therapy, dose-dependent): significantly alleviated; volumes of paws in CIA rats compared to model rats ([3]; 54 at 10 and 30 mg/kg): significantly decreased; behavior and mortality ([4]; single intragastric dose 300 and 500 mg/kg, 14 days observation, n = 3): No obvious abnormal in behaviors or mortality; morphological examination of liver and kidney ([4]; single intragastric dose 300 and 500 mg/kg, day 14): did not find remarkable injury; body weight change compared to control group ([4]; single intragastric dose 300 and 500 mg/kg, end of experiment (day 14)): no significant change in body weight; tolerated dose ([4]; single intragastric dose, mice): ≥ 500 mg/kg
C/C(=C\c1ccc2ccccc2c1Br)C(=O)Nc1ccc(F)cc1C(=O)O [Compound 55] | 98.6 |  | 
CN(Cc1cnc2nc(N)nc(N)c2n1)c1ccc(C(=O)N[C@@H](CCC(=O)O)C(=O)O)cc1 [methotrexate, reference compound] |  |  | volumes of paws in CIA rats compared to model rats ([3]; 54 at 10 and 30 mg/kg): significantly decreased

Further lines, with some results ahead:

inhibition at 10 µM [1] [%] | IC50 [1] [nM] | Structure (SMILES) | further results
45.3 |  | O=C(COc1ccc([N+](=O)[O-])cc1)Nc1ccccc1C(=O)O [Compound 9, 2-(2-(4-Nitrophenoxy)acetamido)benzoic acid] | 
31.7 |  | O=C(COc1ccccc1)Nc1ccccc1C(=O)O [Compound 10] | 
85.6 |  | C/C(=C\c1ccccc1)C(=O)Nc1ccccc1C(=O)O [Compound 11] | 
88.7 | 561 ± 14 | COc1ccc(/C=C(\C)C(=O)Nc2ccccc2C(=O)O)cc1 [Compound 14] | 
93.9 | 75 ± 2 | C/C(=C\c1ccc2ccccc2c1)C(=O)Nc1ccccc1C(=O)O [Compound 24] | 
89.3 | 57 ± 2 | C/C(=C\c1ccc2ccccc2c1F)C(=O)Nc1ccccc1C(=O)O [Compound 28] | 
96.4 | 78 ± 3 | C/C(=C\c1ccc2ccccc2c1Cl)C(=O)Nc1ccccc1C(=O)O [Compound 29] | 
90.2 | 58 ± 1 | C/C(=C\c1ccc2ccccc2c1Br)C(=O)Nc1ccccc1C(=O)O [Compound 30] | 
87.4 | 646 ± 9 | C/C(=C\c1cc2ccccc2cn1)C(=O)Nc1ccccc1C(=O)O [Compound 31] | potency loss relative to naphthyl compound 24 [1]: 8 fold
84.3 | 317 ± 8 | C/C(=C\c1cc2ccccc2n1C)C(=O)Nc1ccccc1C(=O)O [Compound 32, (E)-2-(2-Methyl-3-(1-methyl-1H-indol-2-yl)acrylamido)benzoic acid] | potency loss relative to naphthyl compound 24 [1]: 4 fold
89.8 | 626 ± 13 | C/C(=C\c1ccc(-c2ccccc2)cc1)C(=O)Nc1ccccc1C(=O)O [Compound 33] | 
90.4 | 630 ± 14 | C/C(=C\c1ccc(Oc2ccccc2)cc1)C(=O)Nc1ccccc1C(=O)O [Compound 34] | 
89.5 | 597 ± 6 | C/C(=C\c1cccc(Oc2ccccc2)c1)C(=O)Nc1ccccc1C(=O)O [Compound 35] | 
76.1 | 1870 ± 48 | O=C(COc1ccc2ccccc2c1)Nc1ccccc1C(=O)O [Compound 36] | 
20.3 | > 10000 | CC(C)(Oc1ccc2ccccc2c1)C(=O)Nc1ccccc1C(=O)O [Compound 37, 2-(2-Methyl-2-(naphthalen-2-yloxy)propanamido)benzoic acid] | 
87.5 | 712 ± 12 | O=C(/C=C/c1ccc2ccccc2c1)Nc1ccccc1C(=O)O [Compound 38] | 
88.6 | 61 ± 1 | O=C(Nc1ccccc1C(=O)O)/C(Cl)=C/c1ccc2ccccc2c1 [Compound 39] | 
88.6 | 85 ± 4 | O=C(Nc1ccccc1C(=O)O)/C(Br)=C/c1ccc2ccccc2c1 [Compound 40] | 
82.8 | 606 ± 31 | CC/C(=C\c1ccc2ccccc2c1)C(=O)Nc1ccccc1C(=O)O [Compound 41] | 
66.9 | 5350 ± 172 | C/C(=C\c1ccc2ccccc2c1)C(=O)Nc1ccccc1C(N)=O [Compound 51] | 
29.6 | > 10000 | COC(=O)c1ccccc1NC(=O)/C(C)=C/c1ccc2ccccc2c1 [Compound 52, Methyl (E)-2-(2-methyl-3-(naphthalen-2-yl)acrylamido)benzoate] | DHODH inhibition, result in words [1]: completely inactive
